# *1 amine or outer side, *2 acyl side, *3 side chain or, on linkers, in order; H or OH if unused. Where a SMILES comes first, the peptide text is derived from it. Bridges are numbered along the chain shown (N, C = ends). [ ]: non-standard residue; d: D form. Cys(O)(CH2CO) = O=C([C@H](C[S+]([O-])CC(=O)[*:3])N[*:1])[*:2]
# Target: Integrin alpha-IIb/beta-3 (Homo sapiens, UniProt P08514+P05106)
# Assay: Inhibition of ADP-induced platelet aggregation in human platelet-rich plasma
# Procedure, shortened: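 Human blood drawn into 3.8% sodium citrate (9:1); PRP from 180g spin, 12 min, 22 °C; count adjusted to 3 × 10^8/mL with PPP. PRP preincubated with test sample 5 min at 37 °C in aggregometer, then ADP 17.2 µM final. Inhibition from transmittance change at 5 min versus no-sample maximum; 12-14 concentrations over ~200-fold range; IC50 by four-parameter fit; n ≥ 3.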
# Sequence of Integrin alpha-IIb/beta-3 (P05106 27-788 limits assumed): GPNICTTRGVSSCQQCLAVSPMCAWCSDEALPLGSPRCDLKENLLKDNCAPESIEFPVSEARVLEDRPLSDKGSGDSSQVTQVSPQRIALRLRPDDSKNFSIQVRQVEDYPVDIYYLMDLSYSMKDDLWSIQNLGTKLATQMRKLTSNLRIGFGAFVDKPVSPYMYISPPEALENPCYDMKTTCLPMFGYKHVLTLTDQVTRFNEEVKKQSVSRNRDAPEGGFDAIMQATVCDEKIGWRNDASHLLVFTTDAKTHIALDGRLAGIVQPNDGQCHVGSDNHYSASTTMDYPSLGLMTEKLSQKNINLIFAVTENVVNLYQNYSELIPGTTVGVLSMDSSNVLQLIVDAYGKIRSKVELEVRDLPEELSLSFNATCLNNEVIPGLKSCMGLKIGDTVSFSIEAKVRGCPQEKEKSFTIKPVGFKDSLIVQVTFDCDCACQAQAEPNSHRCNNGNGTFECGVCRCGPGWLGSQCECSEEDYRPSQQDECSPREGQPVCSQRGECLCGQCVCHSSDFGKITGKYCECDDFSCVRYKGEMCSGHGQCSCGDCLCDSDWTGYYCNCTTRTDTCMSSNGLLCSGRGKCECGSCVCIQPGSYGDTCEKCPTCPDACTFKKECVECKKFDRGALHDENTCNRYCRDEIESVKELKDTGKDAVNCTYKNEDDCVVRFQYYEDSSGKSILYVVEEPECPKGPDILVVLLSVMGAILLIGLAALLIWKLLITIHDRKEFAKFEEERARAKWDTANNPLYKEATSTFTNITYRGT
# Sequence of Integrin alpha-IIb/beta-3 (P08514 32-887 limits assumed): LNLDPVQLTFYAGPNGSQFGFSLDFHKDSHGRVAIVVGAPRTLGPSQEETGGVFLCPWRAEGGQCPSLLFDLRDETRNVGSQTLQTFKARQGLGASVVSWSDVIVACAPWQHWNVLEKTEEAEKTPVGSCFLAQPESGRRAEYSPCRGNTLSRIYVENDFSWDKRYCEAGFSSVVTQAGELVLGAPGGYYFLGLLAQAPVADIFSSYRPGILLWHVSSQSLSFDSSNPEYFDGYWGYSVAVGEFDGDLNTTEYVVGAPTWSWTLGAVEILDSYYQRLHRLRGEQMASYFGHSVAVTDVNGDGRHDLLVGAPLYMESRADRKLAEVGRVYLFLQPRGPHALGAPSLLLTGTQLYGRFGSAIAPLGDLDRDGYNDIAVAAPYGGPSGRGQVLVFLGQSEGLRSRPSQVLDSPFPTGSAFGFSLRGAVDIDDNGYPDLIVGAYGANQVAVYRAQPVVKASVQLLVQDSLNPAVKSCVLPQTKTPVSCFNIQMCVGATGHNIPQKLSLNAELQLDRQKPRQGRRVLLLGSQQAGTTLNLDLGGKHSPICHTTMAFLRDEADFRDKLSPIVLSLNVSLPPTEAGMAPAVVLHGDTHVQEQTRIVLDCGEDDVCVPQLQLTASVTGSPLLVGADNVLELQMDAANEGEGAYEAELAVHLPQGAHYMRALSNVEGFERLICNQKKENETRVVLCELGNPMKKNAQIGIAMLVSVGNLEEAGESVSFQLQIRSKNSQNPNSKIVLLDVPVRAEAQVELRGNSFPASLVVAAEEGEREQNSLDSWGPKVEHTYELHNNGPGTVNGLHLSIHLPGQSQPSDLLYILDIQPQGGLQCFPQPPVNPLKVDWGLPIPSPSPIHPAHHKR
# Sequence of Integrin alpha-IIb/beta-3 (P08514 891-1039 limits assumed): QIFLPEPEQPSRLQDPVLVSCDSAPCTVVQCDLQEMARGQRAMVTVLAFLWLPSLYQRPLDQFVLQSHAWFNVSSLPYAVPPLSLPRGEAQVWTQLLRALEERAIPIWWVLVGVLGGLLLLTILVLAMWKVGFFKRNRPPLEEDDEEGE
row,Structure (SMILES),IC50
1,N=C(N)NCCC[C@@H]1NC(=O)[C@H](CCC(=O)O)NC(=O)C[S+]([O-])C[C@@H](C(=O)O)NC(=O)[C@H](CC(=O)O)NC(=O)CNC1=O (some centres not stated),0.9 µM
2,N=C(N)NCCC[C@@H]1NC(=O)[C@H](CCC(=O)O)NC(=O)CSC[C@@H](C(=O)O)NC(=O)[C@H](CC(=O)O)NC(=O)CNC1=O,4.6 µM
3,N=C(N)NCCC[C@@H]1NC(=O)CNC(=O)C(c2ccc3ccccc3c2)SC[C@@H](C(=O)O)NC(=O)[C@H](CC(=O)O)NC(=O)CNC1=O (some centres not stated),4 µM
4,N=C(N)NCCC[C@@H]1NC(=O)[C@H](Cc2c[nH]c3ccccc23)NC(=O)CSC[C@@H](C(=O)O)NC(=O)[C@H](CC(=O)O)NC(=O)CNC1=O,0.46 µM
5,N=C(N)NCCC[C@@H]1NC(=O)[C@H](CCCN)NC(=O)CSC[C@@H](C(=O)O)NC(=O)[C@H](CC(=O)O)NC(=O)CNC1=O,0.25 µM
6,N=C(N)NCCC[C@@H]1NC(=O)[C@H](Cc2cnc[nH]2)NC(=O)CSC[C@@H](C(=O)O)NC(=O)[C@H](CC(=O)O)NC(=O)CNC1=O,0.54 µM
7,N=C(N)NCCC[C@@H]1NC(=O)CNC(=O)C(c2ccccc2C(F)(F)F)SC[C@@H](C(=O)O)NC(=O)[C@H](CC(=O)O)NC(=O)CNC1=O (some centres not stated),0.15 µM
8,CC(C)[C@H]1NC(=O)CSC[C@@H](C(=O)O)NC(=O)[C@H](CC(=O)O)NC(=O)CNC(=O)[C@H](CCCNC(=N)N)NC1=O,8.74 µM
9,N=C(N)NCCC[C@@H]1NC(=O)[C@H](CCC(N)=O)NC(=O)CSC[C@@H](C(=O)O)NC(=O)[C@H](CC(=O)O)NC(=O)CNC1=O,0.68 µM
10,CSCC[C@@H]1NC(=O)CSC[C@@H](C(=O)O)NC(=O)[C@H](CC(=O)O)NC(=O)CNC(=O)[C@H](CCCNC(=N)N)NC1=O,1.06 µM
11,N=C(N)NCCC[C@@H]1NC(=O)[C@@H](Cc2ccc(O)cc2)NC(=O)CS(=O)(=O)C[C@@H](C(=O)O)NC(=O)[C@H](CC(=O)O)NC(=O)CNC1=O,0.21 µM
12,C[C@@H]1NC(=O)C[S+]([O-])C[C@@H](C(=O)O)NC(=O)[C@H](CC(=O)O)NC(=O)CNC(=O)[C@H](CCCNC(=N)N)NC1=O (some centres not stated),0.61 µM
13,N=C(N)NCCC[C@@H]1NC(=O)CNC(=O)C(c2ccc(C(F)(F)F)cc2)SC[C@@H](C(=O)O)NC(=O)[C@H](CC(=O)O)NC(=O)CNC1=O (some centres not stated),0.9 µM
14,N=C(N)NCCC[C@@H]1NC(=O)CNC(=O)[C@H](Cc2ccccc2)SC[C@@H](C(=O)O)NC(=O)[C@H](CC(=O)O)NC(=O)CNC1=O,1.9 µM
15,N=C(N)NCCC[C@@H]1NC(=O)[C@@H](Cc2ccccc2)NC(=O)C[S+]([O-])C[C@@H](C(=O)O)NC(=O)[C@H](CC(=O)O)NC(=O)CNC1=O (some centres not stated),0.44 µM
16,CCC1SC[C@@H](C(=O)O)NC(=O)[C@H](CC(=O)O)NC(=O)CNC(=O)[C@H](CCCNC(=N)N)NC(=O)CNC1=O (some centres not stated),4.85 µM
17,N=C(N)NCCC[C@@H]1NC(=O)[C@@H](Cc2ccc(O)cc2)NC(=O)C[S+]([O-])C[C@@H](C(=O)O)NC(=O)[C@H](CC(=O)O)NC(=O)CNC1=O (some centres not stated),0.12 µM
18,N=C(N)NCCC[C@@H]1NC(=O)CCNC(=O)CSC[C@@H](C(=O)O)NC(=O)[C@H](CC(=O)O)NC(=O)CNC1=O,34.3 µM
19,N=C(N)NCCC[C@@H]1NC(=O)c2cccc(c2)CSC[C@@H](C(=O)O)NC(=O)[C@H](CC(=O)O)NC(=O)CNC1=O,30.8 µM

row,Structure (SMILES),IC50
1,N=C(N)NCCC[C@@H]1NC(=O)[C@H](Cc2ccccc2)NC(=O)CSC[C@@H](C(=O)O)NC(=O)[C@H](CC(=O)O)NC(=O)CNC1=O,0.22 µM
2,CC(C)[C@@H]1NC(=O)CSC[C@@H](C(=O)O)NC(=O)[C@H](CC(=O)O)NC(=O)CNC(=O)[C@H](CCCNC(=N)N)NC1=O,0.08 µM
3,N=C(N)NCCC[C@@H]1NC(=O)CNC(=O)C[S+]([O-])C[C@@H](C(=O)O)NC(=O)[C@H](CC(=O)O)NC(=O)CNC1=O (some centres not stated),0.37 µM
4,N=C(N)NCCC[C@@H]1NC(=O)[C@@H](Cc2cnc[nH]2)NC(=O)CSC[C@@H](C(=O)O)NC(=O)[C@H](CC(=O)O)NC(=O)CNC1=O,1.08 µM
5,N=C(N)NCCC[C@@H]1NC(=O)[C@H](CC(N)=O)NC(=O)C[S+]([O-])C[C@@H](C(=O)O)NC(=O)[C@H](CC(=O)O)NC(=O)CNC1=O (some centres not stated),0.46 µM
6,N=C(N)NCCC[C@@H]1NC(=O)[C@H](Cc2ccc(O)cc2)NC(=O)C[S+]([O-])C[C@@H](C(=O)O)NC(=O)[C@H](CC(=O)O)NC(=O)CNC1=O (some centres not stated),0.45 µM
7,N=C(N)NCCC[C@@H]1NC(=O)[C@@H](Cc2ccccc2)NC(=O)CSC[C@@H](C(=O)O)NC(=O)[C@H](CC(=O)O)NC(=O)CNC1=O,18.5 µM
8,N=C(N)NCCC[C@@H]1NC(=O)CNC(=O)C(c2cccc3ccccc23)SC[C@@H](C(=O)O)NC(=O)[C@H](CC(=O)O)NC(=O)CNC1=O (some centres not stated),0.78 µM
9,N=C(N)NCCC[C@@H]1NC(=O)CNC(=O)CS(=O)(=O)C[C@@H](C(=O)O)NC(=O)[C@H](CC(=O)O)NC(=O)CNC1=O,7.7 µM
10,N=C(N)NCCC[C@@H]1NC(=O)CNC(=O)[C@@H](Cc2ccccc2)SC[C@@H](C(=O)O)NC(=O)[C@H](CC(=O)O)NC(=O)CNC1=O,7 µM
11,N=C(N)NCCC[C@@H]1NC(=O)CNC(=O)C(c2ccc(-c3ccccc3)cc2)SC[C@@H](C(=O)O)NC(=O)[C@H](CC(=O)O)NC(=O)CNC1=O (some centres not stated),1.48 µM
12,N=C(N)NCCC[C@@H]1NC(=O)[C@H](Cc2ccccc2)NC(=O)C[S+]([O-])C[C@@H](C(=O)O)NC(=O)[C@H](CC(=O)O)NC(=O)CNC1=O (some centres not stated),2.23 µM
13,CCCC1SC[C@@H](C(=O)O)NC(=O)[C@H](CC(=O)O)NC(=O)CNC(=O)[C@H](CCCNC(=N)N)NC(=O)CNC1=O (some centres not stated),1.5 µM
14,N=C(N)NCCC[C@@H]1NC(=O)[C@@H](Cc2c[nH]c3ccccc23)NC(=O)CSC[C@@H](C(=O)O)NC(=O)[C@H](CC(=O)O)NC(=O)CNC1=O,4.78 µM
15,N=C(N)NCCC[C@@H]1NC(=O)[C@H](CCCCN)NC(=O)CSC[C@@H](C(=O)O)NC(=O)[C@H](CC(=O)O)NC(=O)CNC1=O,0.6 µM
16,N=C(N)NCCC[C@@H]1NC(=O)CNC(=O)CCSC[C@@H](C(=O)O)NC(=O)[C@H](CC(=O)O)NC(=O)CNC1=O,64.3 µM
17,CC(C)C[C@@H]1NC(=O)CSC[C@@H](C(=O)O)NC(=O)[C@H](CC(=O)O)NC(=O)CNC(=O)[C@H](CCCNC(=N)N)NC1=O,0.2 µM
18,N=C(N)NCCC[C@@H]1NC(=O)[C@H](CO)NC(=O)CSC[C@@H](C(=O)O)NC(=O)[C@H](CC(=O)O)NC(=O)CNC1=O,0.48 µM
19,CC[C@H](C)[C@@H]1NC(=O)CSC[C@@H](C(=O)O)NC(=O)[C@H](CC(=O)O)NC(=O)CNC(=O)[C@H](CCCN=C(N)N)NC1=O,0.27 µM

row,Structure (SMILES),IC50
1,C[C@H](O)[C@H]1NC(=O)CSC[C@@H](C(=O)O)NC(=O)[C@H](CC(=O)O)NC(=O)CNC(=O)[C@H](CCCN=C(N)N)NC1=O,2.92 µM
2,CC[C@@H](C)[C@H]1NC(=O)CSC[C@@H](C(=O)O)NC(=O)[C@H](CC(=O)O)NC(=O)CNC(=O)[C@H](CCCN=C(N)N)NC1=O,6.08 µM
3,C[C@@H](O)[C@@H]1NC(=O)C[S+]([O-])C[C@@H](C(=O)O)NC(=O)[C@H](CC(=O)O)NC(=O)CNC(=O)[C@H](CCCN=C(N)N)NC1=O (some centres not stated),0.1 µM
4,C[C@@H](O)[C@@H]1NC(=O)CSC[C@@H](C(=O)O)NC(=O)[C@H](CC(=O)O)NC(=O)CNC(=O)[C@H](CCCN=C(N)N)NC1=O,0.24 µM
5,CC(=O)NCC(=O)N[C@@H](CCCNC(=N)N)C(=O)NCC(=O)N[C@@H](CC(=O)O)C(=O)N[C@H](C(N)=O)C(C)C (Ac-GRGDV-NH2),> 500 µM
6,CC(=O)NCC(=O)N[C@@H](CCCNC(=N)N)C(=O)NCC(=O)N[C@@H](CC(=O)O)C(=O)N[C@H](C(=O)O)C(C)C (Ac-GRGDV-OH),77 µM
7,N=C(N)NCCC[C@@H]1NC(=O)[C@H](CC(=O)O)NC(=O)C[S+]([O-])C[C@@H](C(=O)O)NC(=O)[C@H](CC(=O)O)NC(=O)CNC1=O (some centres not stated) (DRGD[Cys(O)(CH2CO)]-OH; lactam N-5),2.14 µM
8,N=C(N)NCCC[C@H](NC(=O)CN)C(=O)NCC(=O)N[C@@H](CC(=O)O)C(=O)N[C@@H](CC(=O)O)C(=O)O (H-GRGDD-OH),> 500 µM
9,CC(C)C[C@H](NC(=O)[C@H](CC(=O)O)NC(=O)CNC(=O)[C@H](CCCNC(=N)N)NC(=O)CN)C(=O)O (H-GRGDL-OH),170 µM
10,CC(C)[C@H](NC(=O)[C@H](CC(=O)O)NC(=O)CNC(=O)[C@H](CCCNC(=N)N)NC(=O)CN)C(=O)O (H-GRGDV-OH),75 µM
11,N=C(N)NCCC[C@H](NC(=O)CN)C(=O)NCC(=O)N[C@@H](CC(=O)O)C(=O)N[C@@H](Cc1ccc(O)cc1)C(=O)O (H-GRGDY-OH),170 µM
12,NC(N)=NCCC[C@H](N)C(=O)NCC(=O)N[C@@H](CC(=O)O)C(=O)N[C@@H](Cc1ccccc1)C(=O)O (H-RGDF-OH),43 µM
13,CC(C)C[C@H](NC(=O)[C@H](CC(=O)O)NC(=O)CNC(=O)[C@@H](N)CCCNC(=N)N)C(=O)O (H-RGDL-OH),> 2 µM
14,N=C(N)NCCC[C@H](N)C(=O)NCC(=O)N[C@@H](CC(=O)O)C(=O)N[C@@H](Cc1ccc(O)cc1)C(=O)O (H-RGDY-OH),94 µM
15,N=C(N)NCCC[C@@H]1NC(=O)[C@H](CCCCN)NC(=O)C[S+]([O-])C[C@@H](C(=O)O)NC(=O)[C@H](CC(=O)O)NC(=O)CNC1=O (some centres not stated) (KRGD[Cys(O)(CH2CO)]-OH; lactam N-5),2.8 µM
16,CC(C)C[C@@H]1NC(=O)C[S+]([O-])C[C@@H](C(=O)O)NC(=O)[C@H](CC(=O)O)NC(=O)CNC(=O)[C@H](CCCNC(=N)N)NC1=O (some centres not stated) (LRGD[Cys(O)(CH2CO)]-OH; lactam N-5),0.1 µM
17,N=C(N)NCCC[C@@H]1NC(=O)[C@H](CO)NC(=O)C[S+]([O-])C[C@@H](C(=O)O)NC(=O)[C@H](CC(=O)O)NC(=O)CNC1=O (some centres not stated) (SRGD[Cys(O)(CH2CO)]-OH; lactam N-5),0.49 µM
18,CC(C)[C@@H]1NC(=O)C[S+]([O-])C[C@@H](C(=O)O)NC(=O)[C@H](CC(=O)O)NC(=O)CNC(=O)[C@H](CCCNC(=N)N)NC1=O (some centres not stated) (VRGD[Cys(O)(CH2CO)]-OH; lactam N-5),0.21 µM
19,N=C(N)NCCC[C@@H]1NC(=O)[C@H](Cc2ccc(O)cc2)NC(=O)C[S+]([O-])C[C@@H](C(N)=O)NC(=O)[C@H](CC(=O)O)NC(=O)CNC1=O (some centres not stated) (YRGD[Cys(O)(CH2CO)]-NH2; lactam N-5),0.2 µM
